# Assay results as given in ChEMBL document CHEMBL1132942, “Quinolones: novel probes in antifilarial chemotheraphy” (2000).
# Legend:
# [1] = test system: Acanthocheilonema viteae; assay: (§1) Tested in vivo for Acanthocheilonema viteae at 200 mg/kg X 5 days(perorally); type: functional; conditions: route oral
# Outline: (§2)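 A. viteae transmitted to male M. coucha (6 weeks old) via vector tick Ornithodorus moubata. Test agents given orally at 200 mg/kg daily for five consecutive days. Micro- and macrofilaricidal activity assessed per earlier-described methods.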
# [2] = test system: Acanthocheilonema viteae; assay: as §1; type: functional; conditions: route oral; outline: as §2; remark: listed apart in the source
# [3] = Tested in vivo for sterilization of female worms; type: functional, Acanthocheilonema viteae; design: concentration or dose not given beside the values
SMILES,Reduction [1] [%],Reduction [2] [%],Reduction [3] [%]
O=C(NC1CCCCC1)c1cnc2ccccc2c1O,100,90,–
CCN(CC)CCCC(C)NC(=O)c1cnc2cc(Cl)c(F)cc2c1O (stereo unspecified),0,60,0
O=C(NC1CCCCC1)c1cnc2cc([N+](=O)[O-])ccc2c1O,80,24,0
CCCCCCCCNC(=O)c1cnc2ccc(F)cc2c1O,0,48,0
CCCCCCCCNC(=O)c1cnc2ccc(Cl)cc2c1O,50,30,0
O=C(NC1CCCCC1)c1cnc2ccc([N+](=O)[O-])cc2c1O,0,54,0
CCCCCCCCNC(=O)c1cnc2c(F)cccc2c1O,47,37,25
CCN(CC)CCCC(C)NC(=O)c1cnc2ccc([N+](=O)[O-])cc2c1O (stereo unspecified),0,54,0
CCCCCCCCNC(=O)c1cnc2ccc([N+](=O)[O-])cc2c1O,38,40,100
CCCCCCCCNC(=O)c1cnc2ccccc2c1O,0,25,0
O=C(NC1CCCCC1)c1cnc2ccc(F)cc2c1O,31,50,36
CCN(CC)C(=O)N1CCN(C)CC1.O=C(O)CC(O)(CC(=O)O)C(=O)O [DIETHYLCARBAMAZINE CITRATE],0,90,0
Cc1cccc2c(O)c(C(=O)NC3CCCCC3)cnc12,0,54,0
CCCCCCCCNC(=O)c1cnc2c(C)cccc2c1O,0,17,0
